Experimental data as given in ChEMBL document CHEMBL4257478, “Design, synthesis and evaluation of (R)-3-(7-(methyl(7H-pyrrolo[2,3-d]pyrimidin-4-yl)amino)-5-azaspiro[2.4]heptan-5-yl)-3-oxopropanenitrile as a JAK1-selective inhibitor” (Medchemcomm, 2018).

Legend:
[1] = biological target: Tyrosine-protein kinase JAK1 (Homo sapiens, UniProt P23458); assay: Inhibition of human JAK1 using GEEPLYWSFPAKKK as substrate after 40 mins in presence of [gamma-33P-ATP] by scintillation counting method
[2] = biological target: T1, Tyrosine-protein kinase JAK2 (Homo sapiens, UniProt O60674); assay: Inhibition of human JAK2 using KTFCGTPEYLAPEVRREPRILSEEEQEMFRDFDYIADWC as substrate after 40 mins in presence of [gamma-33P-ATP] by scintillation counting method
[3] = Cmax in Sprague-Dawley rat at 10 mg/kg, po after 0.25 to 24 hrs by LC-MS/MS method; type: ADME, organism-based; parameters: dose 10 mg/kg, route oral; settings: in vivo
Procedure, shortened: (§1)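 Male Sprague Dawley rats, 7-8 weeks old, n=4 per group. IV dose 5 mg/kg free base in 10% ethanol/90% PEG400; oral dose 10 mg/kg as corn oil suspension after 16 h fast. Blood taken 0.08-24 h (IV) or 0.25-24 h (PO). Plasma diluted in acetonitrile with internal standard, analysed by LC-MS/MS, parameters by non-compartmental analysis.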

[4] = tested on: Rattus norvegicus; assay: Antiarthritic activity in adjuvant-induced SPF LEW/SsNSlc rat arthritis model assessed as paw thickness at 5 mg/kg, po qd measured on 14 days; type: functional
Procedure, shortened: (§2)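 Lewis rats were 10 weeks old after 2 weeks acclimation. Immunized s.c. at the tail base with 0.1 mL complete Freund's adjuvant containing 10 mg/mL heat-killed mycobacterium. From day 12 post-immunization (day 1), n=10 per group, oral dosing once daily for 14 days, vehicle corn oil. Clinical score and hind paw measured twice weekly.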

[5] = Half life in Sprague-Dawley rat at 10 mg/kg, po after 0.25 to 24 hrs by LC-MS/MS method; type: ADME, organism-based; settings: in vivo; procedure, shortened: as §1
[6] = tested on: Rattus norvegicus; assay: AUC (0 to t) in Sprague-Dawley rat at 10 mg/kg, po after 0.25 to 24 hrs by LC-MS/MS method; type: ADME, organism-based; parameters: time lower 0.25 hr, dose 10 mg/kg, time upper 24 hr, route oral; settings: in vivo; procedure, shortened: as §1
[7] = MRT in Sprague-Dawley rat at 5 mg/kg, iv after 0.08 to 24 hrs by LC-MS/MS method; type: ADME, organism-based; settings: in vivo; procedure, shortened: as §1
[8] = Half life in Sprague-Dawley rat at 5 mg/kg, iv after 0.08 to 24 hrs by LC-MS/MS method; type: ADME, organism-based; settings: in vivo; procedure, shortened: as §1
[9] = biological target: Voltage-gated inwardly rectifying potassium channel KCNH2 (Homo sapiens, UniProt Q12809); assay: Inhibition of human ERG expressed in HEK293 cells after 5 mins by automated planar patch clamp method; type: cell-based
[10] = tested on: Rattus norvegicus; assay: Antiarthritic activity in adjuvant-induced SPF LEW/SsNSlc rat arthritis model assessed as paw thickness at 20 mg/kg, po qd measured on day 14; type: functional; procedure, shortened: as §2
[11] = MRT in Sprague-Dawley rat at 10 mg/kg, po after 0.25 to 24 hrs by LC-MS/MS method; type: ADME, organism-based; settings: in vivo; procedure, shortened: as §1
[12] = tested on: Rattus norvegicus; assay: AUC (0 to infinity) in Sprague-Dawley rat at 5 mg/kg, iv after 0.08 to 24 hrs by LC-MS/MS method; type: ADME, organism-based; parameters: dose 5 mg/kg, time infinity, route intravenous; settings: in vivo; procedure, shortened: as §1
[13] = Tmax in Sprague-Dawley rat at 10 mg/kg, po after 0.25 to 24 hrs by LC-MS/MS method; type: ADME, organism-based; settings: in vivo
Procedure, shortened: (§3)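 Male Sprague Dawley rats, 7–8 weeks old, n=4, fasted 16 h. Free base given at 10 mg/kg po as a corn oil suspension (5 mL/kg); a 5 mg/kg iv arm used 10% ethanol/90% PEG400. Plasma sampled 0.25–24 h, acetonitrile-precipitated with internal standard, and measured by LC-MS/MS. Parameters derived by non-compartmental analysis.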

[14] = tested on: Rattus norvegicus; assay: Antiarthritic activity in adjuvant-induced SPF LEW/SsNSlc rat arthritis model assessed as paw thickness at 10 mg/kg, po qd measured on day 14; type: functional; procedure, shortened: as §2
[15] = tested on: Rattus norvegicus; assay: AUC (0 to t) in Sprague-Dawley rat at 5 mg/kg, iv after 0.08 to 24 hrs by LC-MS/MS method; type: ADME, organism-based; parameters: time upper 24 hr, time lower 0.08 hr, dose 5 mg/kg, route intravenous; settings: in vivo; procedure, shortened: as §1
[16] = biological target: T1, Tyrosine-protein kinase JAK2; assay: Inhibition of human JAK2 at 10 uM using KTFCGTPEYLAPEVRREPRILSEEEQEMFRDFDYIADWC as substrate after 40 mins in presence of [gamma-33P-ATP] by scintillation counting method relative to control
[17] = tested on: Rattus norvegicus; assay: AUC (0 to infinity) in Sprague-Dawley rat at 10 mg/kg, po after 0.25 to 24 hrs by LC-MS/MS method; type: ADME, organism-based; parameters: dose 10 mg/kg, route oral, time infinity; settings: in vivo; procedure, shortened: as §1
[18] = Oral bioavailability in Sprague-Dawley rat at 10 mg/kg after 0.25 to 24 hrs by LC-MS/MS method; type: ADME, organism-based; settings: in vivo; procedure, shortened: as §3

T1 sequence (O60674 whole entry): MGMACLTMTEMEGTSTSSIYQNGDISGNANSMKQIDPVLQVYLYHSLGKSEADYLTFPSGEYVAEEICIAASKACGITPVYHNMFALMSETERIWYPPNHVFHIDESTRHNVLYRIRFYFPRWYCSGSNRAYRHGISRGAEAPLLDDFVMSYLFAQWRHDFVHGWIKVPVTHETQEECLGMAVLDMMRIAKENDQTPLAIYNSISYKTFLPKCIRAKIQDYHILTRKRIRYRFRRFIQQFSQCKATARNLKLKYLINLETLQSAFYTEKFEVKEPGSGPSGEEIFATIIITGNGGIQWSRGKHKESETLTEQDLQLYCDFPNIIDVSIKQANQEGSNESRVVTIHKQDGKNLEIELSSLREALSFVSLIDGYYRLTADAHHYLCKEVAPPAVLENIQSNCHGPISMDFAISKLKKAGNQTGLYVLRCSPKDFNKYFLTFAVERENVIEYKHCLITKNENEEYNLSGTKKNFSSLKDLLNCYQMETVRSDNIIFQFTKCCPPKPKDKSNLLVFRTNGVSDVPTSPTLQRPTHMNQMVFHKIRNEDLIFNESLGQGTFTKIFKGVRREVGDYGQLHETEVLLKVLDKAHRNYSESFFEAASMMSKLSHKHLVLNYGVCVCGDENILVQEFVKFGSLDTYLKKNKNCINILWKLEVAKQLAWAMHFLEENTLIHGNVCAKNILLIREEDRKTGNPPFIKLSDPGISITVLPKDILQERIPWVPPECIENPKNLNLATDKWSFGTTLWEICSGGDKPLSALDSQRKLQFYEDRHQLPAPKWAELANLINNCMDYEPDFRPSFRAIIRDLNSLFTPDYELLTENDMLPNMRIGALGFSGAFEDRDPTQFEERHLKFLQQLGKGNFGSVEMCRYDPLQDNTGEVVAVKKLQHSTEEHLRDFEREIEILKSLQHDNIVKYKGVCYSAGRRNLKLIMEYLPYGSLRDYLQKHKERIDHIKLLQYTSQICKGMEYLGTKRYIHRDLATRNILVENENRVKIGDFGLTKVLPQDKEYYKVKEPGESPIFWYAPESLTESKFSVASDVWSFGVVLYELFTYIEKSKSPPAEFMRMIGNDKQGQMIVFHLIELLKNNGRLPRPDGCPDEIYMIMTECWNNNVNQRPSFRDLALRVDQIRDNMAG
Chain of Tyrosine-protein kinase JAK1 (P23458 whole entry): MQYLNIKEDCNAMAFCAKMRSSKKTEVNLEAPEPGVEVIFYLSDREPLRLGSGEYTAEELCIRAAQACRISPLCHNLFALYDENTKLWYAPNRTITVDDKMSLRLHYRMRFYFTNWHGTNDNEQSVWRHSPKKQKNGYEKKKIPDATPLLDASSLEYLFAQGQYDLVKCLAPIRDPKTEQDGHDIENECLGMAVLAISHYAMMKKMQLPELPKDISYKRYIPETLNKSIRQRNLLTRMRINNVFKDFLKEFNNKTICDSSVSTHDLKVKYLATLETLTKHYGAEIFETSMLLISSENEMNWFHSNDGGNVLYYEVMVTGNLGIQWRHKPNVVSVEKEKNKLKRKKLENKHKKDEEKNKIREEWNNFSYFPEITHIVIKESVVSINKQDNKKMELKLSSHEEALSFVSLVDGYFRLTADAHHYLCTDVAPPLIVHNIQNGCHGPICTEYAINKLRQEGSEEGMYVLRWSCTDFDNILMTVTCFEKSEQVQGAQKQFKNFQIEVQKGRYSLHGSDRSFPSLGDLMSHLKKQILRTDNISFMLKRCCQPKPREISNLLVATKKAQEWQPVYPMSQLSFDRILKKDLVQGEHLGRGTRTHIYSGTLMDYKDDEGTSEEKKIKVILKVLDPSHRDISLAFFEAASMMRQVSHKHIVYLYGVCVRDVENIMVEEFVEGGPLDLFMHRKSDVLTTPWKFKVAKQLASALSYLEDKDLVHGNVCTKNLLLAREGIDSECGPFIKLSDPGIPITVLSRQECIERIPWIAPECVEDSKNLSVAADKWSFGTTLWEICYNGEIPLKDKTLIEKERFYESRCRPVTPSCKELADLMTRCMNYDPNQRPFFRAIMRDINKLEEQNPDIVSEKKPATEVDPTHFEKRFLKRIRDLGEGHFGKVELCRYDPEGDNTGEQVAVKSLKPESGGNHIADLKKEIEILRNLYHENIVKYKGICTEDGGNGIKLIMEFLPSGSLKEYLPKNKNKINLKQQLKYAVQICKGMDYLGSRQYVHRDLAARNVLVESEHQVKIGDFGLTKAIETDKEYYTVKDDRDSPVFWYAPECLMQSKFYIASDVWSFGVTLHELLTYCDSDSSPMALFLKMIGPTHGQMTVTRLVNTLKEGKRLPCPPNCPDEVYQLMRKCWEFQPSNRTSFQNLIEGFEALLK
Chain of Voltage-gated inwardly rectifying potassium channel KCNH2 (Q12809 whole entry): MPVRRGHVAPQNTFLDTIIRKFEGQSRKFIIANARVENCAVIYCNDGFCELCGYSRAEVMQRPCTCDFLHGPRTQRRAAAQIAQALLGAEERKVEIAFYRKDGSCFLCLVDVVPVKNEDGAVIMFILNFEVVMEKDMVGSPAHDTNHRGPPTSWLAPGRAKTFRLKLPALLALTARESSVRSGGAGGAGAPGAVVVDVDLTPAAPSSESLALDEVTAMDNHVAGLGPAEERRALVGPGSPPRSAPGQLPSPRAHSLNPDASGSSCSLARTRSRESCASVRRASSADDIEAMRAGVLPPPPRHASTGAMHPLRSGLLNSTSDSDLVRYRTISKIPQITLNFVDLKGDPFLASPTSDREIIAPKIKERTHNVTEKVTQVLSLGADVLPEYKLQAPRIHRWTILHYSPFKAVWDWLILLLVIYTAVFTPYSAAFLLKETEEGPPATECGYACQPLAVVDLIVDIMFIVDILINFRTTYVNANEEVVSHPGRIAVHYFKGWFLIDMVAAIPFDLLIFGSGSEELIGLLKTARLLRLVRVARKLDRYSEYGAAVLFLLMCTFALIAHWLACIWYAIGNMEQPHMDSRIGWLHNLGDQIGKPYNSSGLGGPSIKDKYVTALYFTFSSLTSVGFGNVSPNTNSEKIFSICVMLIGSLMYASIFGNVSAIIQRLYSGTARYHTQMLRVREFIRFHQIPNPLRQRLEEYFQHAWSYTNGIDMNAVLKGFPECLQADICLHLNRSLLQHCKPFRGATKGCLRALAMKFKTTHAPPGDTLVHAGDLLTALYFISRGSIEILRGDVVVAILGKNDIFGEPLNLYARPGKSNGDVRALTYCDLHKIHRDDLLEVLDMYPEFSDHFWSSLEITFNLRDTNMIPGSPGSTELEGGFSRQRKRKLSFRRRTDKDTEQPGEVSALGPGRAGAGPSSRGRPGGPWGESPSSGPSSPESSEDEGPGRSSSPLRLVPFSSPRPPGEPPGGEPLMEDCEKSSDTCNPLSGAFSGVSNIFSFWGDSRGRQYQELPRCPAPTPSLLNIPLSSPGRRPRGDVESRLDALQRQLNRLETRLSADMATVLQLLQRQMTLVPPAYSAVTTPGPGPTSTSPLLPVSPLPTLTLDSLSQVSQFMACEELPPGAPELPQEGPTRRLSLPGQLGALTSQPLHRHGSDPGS

Row | IC50 [1] | IC50 [2] | Cmax [3] | half-life [5] | AUCt [6] | MRT [7] | half-life [8] | MRT [11] | AUC [12] | Tmax [13] | AUCt [15] | inhibition at 10 µM [16] | AUC [17] | bioavailability [18] | Compound | Activity [4] | IC50 [9] | Activity [10] | Activity [14]
1 | 7.2 nM | 180 nM |  |  |  |  |  |  |  |  |  |  |  |  | CCS(=O)(=O)N1C[C@H](N(C)c2ncnc3[nH]ccc23)C2(CC2)C1 |  |  |  | 
2 |  |  | 1000 ng/mL | 2.1 h | 1900 ng·h/mL | 1.1 h | 1.2 h | 3.1 h | 920 ng·h/mL | 0.3 h | 900 ng·h/mL | 90% | 2100 ng·h/mL | 110% | CN(c1ncnc2[nH]ccc12)[C@H]1CN(C(=O)CC#N)CC12CC2 | 10.33 mm | 120000 nM | 10.2 mm | 10.21 mm
